Reference: ChEMBL document CHEMBL5584273, “Investigation of Isobactin Analogues of Teixobactin” (ACS Med Chem Lett, 2024)
Bridge positions count the residues as written; N and C are the ends. Square brackets hold non-standard residues; d marks the D form. Side chains are listed from the residue outwards. Peptide text beside a SMILES is read from it. I, II: the chains in the order shown. * marks the point of attachment. Ser(O-(NMe-dPhe-Ile)) = CC[C@H](C)[C@H](NC(=O)[C@@H](Cc1ccccc1)NC)C(=O)OC[C@H](N)C(=O)*; d(aIle) = CC[C@H](C)[C@@H](N)C(=O)O; dNMeF = CN[C@H](Cc1ccccc1)C(=O)O; Chg = N[C@H](C(=O)O)C1CCCCC1

Key:
[1] = system: Staphylococcus epidermidis; test: Antibiotic activity against Staphylococcus epidermidis ATCC 14990 assessed as inhibition of bacterial growth incubated for 16 hrs in presence of 0.002% polysorbate 80; assay type: functional
Procedure, shortened: (§1)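 Broth microdilution in media containing 0.002% polysorbate 80. Overnight cultures were grown at 37 °C with shaking in Mueller-Hinton broth. Inoculum was set from background-corrected OD600 to about 5 × 10^5 CFU/mL final. Plates were incubated 16 h at 37 °C and OD600 was read. MIC is the lowest concentration with no growth. Run in quadruplicate technical replicates.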

Enterococcus faecalis = test: Antibiotic activity against vancomycin-resistant Enterococcus faecalis ATCC 51299 assessed as inhibition of bacterial growth incubated for 16 hrs in presence of 0.002% polysorbate 80; assay type: functional
Staphylococcus aureus [2] = test: Antibiotic activity against methicillin-sensitive Staphylococcus aureus ATCC 29213 assessed as inhibition of bacterial growth incubated for 16 hrs in presence of 0.002% polysorbate 80; assay type: functional
Procedure, shortened: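 Overnight culture from glycerol stock in Mueller-Hinton broth at 37 °C with shaking; all media contain 0.002% polysorbate 80. DMSO stock (1 mg/mL) diluted in medium; 2-fold series, final 8–0.0078 μg/mL; inoculum ~5 × 10^5 CFU/mL (OD600-normalised).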

HeLa = test: Cytotoxicity against human HeLa cells at 50 uM by promega cytotox-glo assay; assay type: toxicity, cell-based
Procedure, shortened: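 HeLa cells were exposed to compound at concentrations up to 50 μM. Cytotoxicity was read with the Cytotox-Glo luminescent assay.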

[3] = Solubility in PBS buffer at pH 7.4 at 0.5 mg/ml by HPLC analysis; assay type: physicochemical
[4] = Hemolytic activity in human Red blood cell assessed as hemolysis at 100 microg/ml in presence of 0.002% polysorbate 80 relative to control; assay type: toxicity, cell-based, Erythrocyte; settings: red blood cells (erythrocytes), at 100 µg/mL, read-out: Activity
Procedure, shortened: (§2)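 Human red blood cells were tested with and without 0.002% polysorbate 80. Triton X-100 served as the 100% lysis control and water (vehicle) as the 0% lysis control. 1.25 μM melittin was an added positive control.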

Staphylococcus aureus [5] = test: Antibiotic activity against methicillin-resistant Staphylococcus aureus ATCC 700698 assessed as inhibition of bacterial growth incubated for 16 hrs in presence of 0.002% polysorbate 80; assay type: functional
Procedure, shortened: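 Overnight culture from glycerol stock in brain heart infusion broth at 37 °C with shaking; all media contain 0.002% polysorbate 80. DMSO stock (1 mg/mL) diluted in medium; 2-fold series, final 8–0.0078 μg/mL; inoculum ~5 × 10^5 CFU/mL (OD600-normalised).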

Erythrocyte = test: Hemolytic activity in human Red blood cell at 25 microg/ml in absence of polysorbate 80; assay type: toxicity, cell-based; settings: dose 25 µg/ml; procedure, shortened: as §2
Bacillus subtilis = test: Antibiotic activity against Bacillus subtilis ATCC 6051 assessed as inhibition of bacterial growth incubated for 16 hrs in presence of 0.002% polysorbate 80; assay type: functional
Procedure, shortened: as §1, with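 “final. 2-fold dilutions gave final 8 to 0.0078 μg/mL from a DMSO stock.” for “final.”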

Escherichia coli = test: Antibiotic activity against Escherichia coli ATCC 10798 assessed as inhibition of bacterial growth incubated for 16 hrs in presence of 0.002% polysorbate 80; assay type: functional
Procedure, shortened: as §1, with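 “final. 2-fold dilutions gave final 8 to 0.0078 μg/mL from a DMSO stock.” for “final.”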

| SMILES | MIC [1] [µg/mL] | MIC (Enterococcus faecalis) [µg/mL] | MIC (Staphylococcus aureus [2]) [µg/mL] | Activity (HeLa) | solubility [3] | hemolysis at 100 microg/ml [4] [%] | MIC (Staphylococcus aureus [5]) [µg/mL] | Activity (Erythrocyte) | MIC (Bacillus subtilis) [µg/mL] | MIC (Escherichia coli) [µg/mL] |
| --- | --- | --- | --- | --- | --- | --- | --- | --- | --- | --- |
| CC[C@H](C)[C@H](NC(=O)[C@@H](Cc1ccccc1)NC)C(=O)N[C@@H](CO)C(=O)N[C@H](CCCNC(=N)N)C(=O)N[C@@H](C(=O)N[C@H](C(=O)OC[C@H](N)C(=O)N[C@H]1C(=O)N[C@@H](C)C(=O)N[C@@H](CC(C)C)C(=O)N[C@@H]([C@@H](C)CC)C(=O)O[C@H]1C)[C@@H](C)CC)[C@@H](C)CC (I: H-[dNMeF]IS[dR][d(aIle)]I / II: H-S[dT]ALI; ester I:C-II:1, II:2-II:C) | 0.016 | 1 | 0.125 |  |  |  |  |  |  |  |
| CC[C@H](C)[C@H](NC(=O)[C@@H](Cc1ccccc1)NC)C(=O)N[C@@H](CO)C(=O)N[C@H](CCCNC(=N)N)C(=O)N[C@@H](C(=O)N[C@H](C(=O)N[C@@H](CO)C(=O)N[C@H]1C(=O)N[C@@H](C)C(=O)N[C@@H](C2CCCCC2)C(=O)N[C@@H]([C@@H](C)CC)C(=O)O[C@H]1C)[C@@H](C)CC)[C@@H](C)CC | 0.125 |  |  | Toxic | Insoluble |  |  |  |  |  |
| CC[C@H](C)[C@H](NC(=O)[C@@H](Cc1ccccc1)NC)C(=O)N[C@@H](CO)C(=O)N[C@H](CCCNC(=N)N)C(=O)N[C@@H](C(=O)N[C@H](C(=O)OC[C@H](N)C(=O)N[C@H]1C(=O)N[C@@H](C)C(=O)N[C@@H](C2CCCCC2)C(=O)N[C@@H]([C@@H](C)CC)C(=O)O[C@H]1C)[C@@H](C)CC)[C@@H](C)CC (I: H-[dNMeF]IS[dR][d(aIle)]I / II: H-S[dT]A[Chg]I; ester I:C-II:1, II:2-II:C) |  |  | 1 | Toxic | Insoluble | 0 | 1 | Non-Toxic |  |  |
| CC[C@H](C)[C@H](NC(=O)[C@@H](Cc1ccccc1)NC)C(=O)N[C@@H](CO)C(=O)N[C@H](CCC(N)=O)C(=O)N[C@@H](C(=O)N[C@H](C(=O)OC[C@H](N)C(=O)N[C@H]1C(=O)N[C@@H](C)C(=O)N[C@@H](C[C@H]2CNC(=N)N2)C(=O)N[C@@H]([C@@H](C)CC)C(=O)O[C@H]1C)[C@@H](C)CC)[C@@H](C)CC | 0.25 | 0.5 | 0.5 |  |  |  | 0.5 |  | 0.062 | > 8 |
| CC[C@H](C)[C@H](NC(=O)[C@H](NC(=O)[C@@H](CCCNC(=N)N)NC(=O)[C@@H](N)COC(=O)[C@@H](NC(=O)[C@@H](Cc1ccccc1)NC)[C@@H](C)CC)[C@@H](C)CC)C(=O)N[C@@H](CO)C(=O)N[C@H]1C(=O)N[C@@H](C)C(=O)N[C@@H](CC(C)C)C(=O)N[C@@H]([C@@H](C)CC)C(=O)O[C@H]1C (H-S([Ile-dNMeF])[dR][d(aIle)]IS[dT]ALI; ester 6-C) | 0.031 |  |  |  |  |  | 0.5 |  | 0.008 |  |
| CC[C@H](C)[C@H](NC(=O)[C@@H](Cc1ccccc1)NC)C(=O)N[C@@H](CO)C(=O)N[C@H](CCCNC(=N)N)C(=O)N[C@@H](C(=O)N[C@H](C(=O)N[C@@H](CO)C(=O)N[C@H]1C(=O)N[C@@H](C)C(=O)N[C@@H](CC(C)C)C(=O)N[C@@H]([C@@H](C)CC)C(=O)O[C@H]1C)[C@@H](C)CC)[C@@H](C)CC |  |  | 0.25 |  |  |  |  |  |  |  |
| CC[C@H](C)[C@H](NC(=O)[C@@H](Cc1ccccc1)NC)C(=O)OC[C@H](N)C(=O)N[C@H](CCCNC(=N)N)C(=O)N[C@@H](C(=O)N[C@H](C(=O)OC[C@H](N)C(=O)N[C@H]1C(=O)N[C@@H](C)C(=O)N[C@@H](CC(C)C)C(=O)N[C@@H]([C@@H](C)CC)C(=O)O[C@H]1C)[C@@H](C)CC)[C@@H](C)CC (H-S([Ile-d(aIle)-dR-Ser(O-(NMe-dPhe-Ile))])[dT]ALI; ester 2-C) |  |  |  |  |  |  | 1 |  | 0.016 |  |
| CC[C@H](C)[C@H](NC(=O)[C@H](NC(=O)[C@@H](CCCNC(=N)N)NC(=O)[C@@H](N)COC(=O)[C@@H](NC(=O)[C@@H](Cc1ccccc1)NC)[C@@H](C)CC)[C@@H](C)CC)C(=O)N[C@@H](CO)C(=O)N[C@H]1C(=O)N[C@@H](C)C(=O)N[C@@H](C2CCCCC2)C(=O)N[C@@H]([C@@H](C)CC)C(=O)O[C@H]1C (H-S([Ile-dNMeF])[dR][d(aIle)]IS[dT]A[Chg]I; ester 6-C) |  | 1 |  | Toxic | Insoluble | 0 |  | Non-Toxic |  |  |
| CC[C@H](C)[C@H](NC(=O)[C@@H](Cc1ccccc1)NC)C(=O)OC[C@H](N)C(=O)N[C@H](CCCNC(=N)N)C(=O)N[C@@H](C(=O)N[C@H](C(=O)OC[C@H](N)C(=O)N[C@H]1C(=O)N[C@@H](C)C(=O)N[C@@H](C2CCCCC2)C(=O)N[C@@H]([C@@H](C)CC)C(=O)O[C@H]1C)[C@@H](C)CC)[C@@H](C)CC (H-S([Ile-d(aIle)-dR-Ser(O-(NMe-dPhe-Ile))])[dT]A[Chg]I; ester 2-C) |  | 1 |  | Toxic | Insoluble | 0 | 1 | Non-Toxic | 0.125 |  |
| CN[C@H](CC(C)C)C(=O)N[C@H]1C(=O)N[C@@H](CC(N)=O)C(=O)N[C@H]2C(=O)N[C@H]3C(=O)N[C@H](C(=O)N[C@H](C(=O)O)c4cc(O)cc(O)c4-c4cc3ccc4O)[C@H](O)c3ccc(c(Cl)c3)Oc3cc2cc(c3O[C@@H]2O[C@H](CO)[C@@H](O)[C@H](O)[C@H]2O[C@H]2C[C@](C)(N)[C@H](O)[C@H](C)O2)Oc2ccc(cc2Cl)[C@H]1O [VANCOMYCIN] |  | > 8 |  |  |  |  |  |  | 0.5 |  |
